Compound activity as filed in PubChem BioAssay.
MT1-MMP act inh – MT1-MMP (human) activation inhibition; HT1080 RFP-PRO-GFP cells, GFP/RFP ratio fluorescence, overnight; percent of plate control window, DMSO zero; GFP/RFP ratio change, % at 20 µM; 360,000 compounds, 0.061% hits; AID 651647;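 active means GFP/RFP ratio change of at least 30% with cell ATP level not reduced by more than half and red fluorescence within 50% of control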
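Material – HT1080 RFP-PRO-GFP cells · Control set – DMSO wells and RFP-L50D-GFP cells · Incubation – overnight cell settling, then overnight compound exposure, 37 °C, 5% CO2 · Compound dosing – single-point 20 µM compound, 1% DMSO · Read-out – GFP/RFP fluorescence ratio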
proKLK7 act – activators of human kallikrein-7 zymogen; P49862; purified proKLK7, EDANS-DABCYL substrate fluorescence; 100% is mature enzyme control, 0% vehicle; activation, % at 7 µM; 370,000 compounds, 0.9% hits; AID 652039;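 active means activation above the mean of all tested compounds plus 3 SD, computed per campaign excluding outliers beyond control limits, cut at about 13% in these data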
DDE Tn6 FP inh – disrupts Tn6 cyclic peptide binding to fibrin D-Dimer-E complex. P02675. Fibrin DD(E) TRITC-Tn6 fluorescence polarization displacement. inhibition, % at 8.3 µM. 370,000 compounds, 0.21% hits. AID 720509;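 active means inhibition above a per-campaign cutoff: mean of compounds within control limits plus 3 SD, cut at about 15% in these data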;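 further: 0% = median of all compound wells on the plate and 100% = blocking peptide control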
Neddylation inh – blocks human cullin neddylation | calls only at 25 µM | 360,000 compounds, 0.58% hits | TR-FRET cullin neddylation, biochemical | P61081+Q13564; in the data active means inhibition above about 36%
Target sequence (P61081 whole entry, looked up): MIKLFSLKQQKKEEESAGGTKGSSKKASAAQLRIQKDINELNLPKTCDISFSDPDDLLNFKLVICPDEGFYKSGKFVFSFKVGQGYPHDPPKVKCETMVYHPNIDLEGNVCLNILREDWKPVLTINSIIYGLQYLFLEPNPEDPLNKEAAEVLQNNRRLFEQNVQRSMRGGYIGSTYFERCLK
Target sequence (Q13564 whole entry, looked up): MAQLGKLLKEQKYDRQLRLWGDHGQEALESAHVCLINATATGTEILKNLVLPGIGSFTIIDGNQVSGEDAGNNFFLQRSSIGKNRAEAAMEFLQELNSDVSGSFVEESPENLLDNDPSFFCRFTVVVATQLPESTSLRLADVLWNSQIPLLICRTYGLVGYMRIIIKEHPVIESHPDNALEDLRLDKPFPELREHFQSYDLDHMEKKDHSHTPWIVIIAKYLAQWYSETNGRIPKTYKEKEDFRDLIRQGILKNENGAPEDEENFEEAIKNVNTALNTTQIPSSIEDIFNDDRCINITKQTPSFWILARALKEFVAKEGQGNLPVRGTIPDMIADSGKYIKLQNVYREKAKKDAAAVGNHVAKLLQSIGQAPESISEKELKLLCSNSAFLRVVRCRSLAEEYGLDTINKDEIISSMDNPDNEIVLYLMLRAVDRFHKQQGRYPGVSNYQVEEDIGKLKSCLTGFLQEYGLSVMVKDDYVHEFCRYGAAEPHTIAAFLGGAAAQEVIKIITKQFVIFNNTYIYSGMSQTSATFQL
DDE Tn7 FP inh – DD(E)-Tn7 binding inhibition, primary FP screen; P02675; FP displacement of FITC-Tn7 peptide from fibrin DD(E); 0% = median of compound wells per plate; inhibition, % at 8.3 µM; 370,000 compounds, 0.13% hits; AID 720508;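 active means inhibition above the mean of compounds falling within the control limits plus 3 SD of them, cut at about 14% in these data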;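 further: 0% = plate median of compound wells and 100% = 10 µM Aha-Tn7 peptide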
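System: human fibrin DD(E); quantity: Fibrin-DD(E) at 2 µM final; also added: fluorescent Tn7 probe at 0.1 µM; compound dosing: single nominal test concentration of 8.3 µM per compound; schedule: 10 min preincubation, 3 h with tracer, room temperature; detection: fluorescence polarization of the labelled Tn7 tracer; repeats: one replicate per compound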
SKN-1 block – inhibitors of C. elegans SKN-1; C. elegans VP596 Pgst-4::GFP/RFP ratio, acrylamide-induced, 24 h; inhibition, % at 21.8 µM; 360,000 compounds, 0.49% hits;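 active means interference check ratio from 0.5 to 1.5 plus GFP to RFP signal ratio inhibition reaching or exceeding a fixed threshold, cut at about 30% in these data, passing the limit was not always enough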
MT1-MMP conf – blocks activation of human MT1-MMP in validation testing; shares compounds with MT1-MMP act inh; HT1080 RFP-PRO-GFP cells, GFP and RFP fluorescence ratio, overnight; inhibition, % at 20 µM; 200 compounds, 10% hits;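 active means inhibition of at least 50% in the primary cell screen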
Starred values were filed as active, the others as inactive. This is a sample that favours compounds with a hit; in the whole collection about 2.2% have one here.

How did Cc1cc(=O)n2[nH]c(-c3ccc(C(C)(C)C)cc3)cc2n1 do in these assays?
MT1-MMP act inh: 34.4*; proKLK7 act: -1.4; DDE Tn6 FP inh: 1.7; Neddylation inh: inactive; DDE Tn7 FP inh: 1.6; SKN-1 block: -4.4; MT1-MMP conf: 24.2

How did COC(=O)CCn1nnc(-c2ccc(C(C)C)cc2)n1 do in these assays?
MT1-MMP act inh: 2.4; proKLK7 act: 0.6; DDE Tn6 FP inh: 4.1; Neddylation inh: inactive; DDE Tn7 FP inh: 4.4; SKN-1 block: -5.1

What do the screens show for `COCCn1cc(C(=O)NCCCOC(C)C)c2c3ccccc3n(C)c2c1=O`?
MT1-MMP act inh: 2.6; proKLK7 act: -0.6; DDE Tn6 FP inh: 2.4; Neddylation inh: inactive; DDE Tn7 FP inh: -5.3; SKN-1 block: 9.7

What do the screens show for `CCOC(=O)c1cc(-c2ccc(N3C(c4ccsc4)=Cc4ccccc4C3CC(C)=O)cc2)cc([N+](=O)[O-])c1` (stereo unspecified)?
MT1-MMP act inh: 2.1; proKLK7 act: -0.2; DDE Tn6 FP inh: 6.6; Neddylation inh: inactive; DDE Tn7 FP inh: 4.8; SKN-1 block: 5.7

How did Nc1nc(-c2ccccc2)c(N=Nc2cccc3ccccc23)s1 do in these assays?
MT1-MMP act inh: 34.5*; proKLK7 act: 0.2; DDE Tn6 FP inh: -5.3; Neddylation inh: inactive; DDE Tn7 FP inh: 7.5; SKN-1 block: 24.0; MT1-MMP conf: 37.7

What do the screens show for `COc1cc(/C=C2\SC(=O)N(c3ccccc3Cl)C2=O)cc([N+](=O)[O-])c1O`?
MT1-MMP act inh: 30.8*; proKLK7 act: -0.2; DDE Tn6 FP inh: -3.1; Neddylation inh: inactive; DDE Tn7 FP inh: -0.4; SKN-1 block: 1.9; MT1-MMP conf: 26.9

How did CCOC(=O)c1ccc(NS(=O)(=O)c2cccc3nsnc23)cc1 do in these assays?
MT1-MMP act inh: 2.9; proKLK7 act: 0.3; DDE Tn6 FP inh: -3.7; Neddylation inh: inactive; DDE Tn7 FP inh: -5.1; SKN-1 block: 3.6

What do the screens show for `COc1c2ccoc2nc2c(OC)c(O)ccc12`?
MT1-MMP act inh: 4.7; proKLK7 act: 2.0; DDE Tn6 FP inh: -3.0; Neddylation inh: inactive; DDE Tn7 FP inh: -1.6; SKN-1 block: -14.0

How did Cc1ccc(C(c2c(NC(=O)c3ccco3)sc(C)c2C)N2CCOCC2)cc1 (stereo unspecified) do in these assays?
MT1-MMP act inh: -3.4; proKLK7 act: -0.3; DDE Tn6 FP inh: -6.2; DDE Tn7 FP inh: -0.2; SKN-1 block: 17.1

How did COc1cc(N(C)C)ccc1C=c1c2ccccc2n2c1cc(-c1ccccc1)[n+]2C do in these assays?
MT1-MMP act inh: 64.5*; proKLK7 act: 1.7; DDE Tn6 FP inh: -9.3; Neddylation inh: inactive; DDE Tn7 FP inh: -1.3; SKN-1 block: 68.5; MT1-MMP conf: 64.7*

Results for O=C(c1ccccc1)C(CCc1ccccn1)CCc1ccccn1 ?
MT1-MMP act inh: 0.0; proKLK7 act: -0.3; DDE Tn6 FP inh: -2.7; Neddylation inh: inactive; DDE Tn7 FP inh: -1.4; SKN-1 block: 7.3

What do the screens show for `NC(=O)c1ccccc1OCc1cccc2ccccc12`?
MT1-MMP act inh: -1.6; proKLK7 act: 0.2; DDE Tn6 FP inh: 6.7; Neddylation inh: inactive; DDE Tn7 FP inh: -3.9; SKN-1 block: -1.3

What do the screens show for `Cc1cccc(CSc2nc3[nH]ncc3c(=O)[nH]2)c1`?
MT1-MMP act inh: 34.7*; proKLK7 act: -0.1; DDE Tn6 FP inh: 2.2; Neddylation inh: inactive; DDE Tn7 FP inh: 2.5; SKN-1 block: 16.2; MT1-MMP conf: 10.5

How did O=C(Nc1ccc(F)cc1F)c1cc(-c2ccco2)nc2ccccc12 do in these assays?
MT1-MMP act inh: -3.2; proKLK7 act: -88.5; DDE Tn6 FP inh: -1.9; Neddylation inh: inactive; DDE Tn7 FP inh: 3.7; SKN-1 block: -0.9

What do the screens show for `Nc1ccc(N2CCCCC2)cc1N1CCCCC1`?
MT1-MMP act inh: 47.0*; proKLK7 act: 0.1; DDE Tn6 FP inh: 5.6; Neddylation inh: inactive; DDE Tn7 FP inh: -3.6; SKN-1 block: -19.4; MT1-MMP conf: -0.4

Results for COc1cc2c(cc1OC)C(c1ccc(Cl)cc1)=NCC2 ?
MT1-MMP act inh: -2.2; proKLK7 act: 1.6; DDE Tn6 FP inh: -3.6; Neddylation inh: inactive; DDE Tn7 FP inh: -10.6; SKN-1 block: -6.7

Results for CC/C(=N\Nc1ccc([N+](=O)[O-])cc1[N+](=O)[O-])c1ccc(O)cc1 ?
MT1-MMP act inh: 35.3*; proKLK7 act: 0.4; DDE Tn6 FP inh: 6.5; Neddylation inh: inactive; DDE Tn7 FP inh: 10.0; SKN-1 block: 18.8; MT1-MMP conf: 27.1

What do the screens show for `CCN(CC)c1ccc(/C=C2\C(=O)N(c3nnc(C)c(=O)[nH]3)N=C2C)cc1`?
MT1-MMP act inh: 32.8*; proKLK7 act: -0.1; DDE Tn6 FP inh: -0.3; Neddylation inh: inactive; DDE Tn7 FP inh: -0.1; SKN-1 block: 25.0; MT1-MMP conf: 17.4

Results for COc1cc(/C=N/c2oc(C)c(C)c2C#N)cc(Br)c1O ?
MT1-MMP act inh: 32.5*; proKLK7 act: 0.3; DDE Tn6 FP inh: 4.0; Neddylation inh: inactive; DDE Tn7 FP inh: -3.1; SKN-1 block: 12.6; MT1-MMP conf: 7.7

What do the screens show for `CCN1/C(=C2/SC(=S)N(C)C2=O)C=Cc2cc(C)ccc21`?
MT1-MMP act inh: 31.2*; proKLK7 act: 0.1; DDE Tn6 FP inh: -5.6; Neddylation inh: inactive; DDE Tn7 FP inh: 5.0; SKN-1 block: 20.9; MT1-MMP conf: 17.9

What do the screens show for `CCC(/C=C1\Oc2ccc(OC)cc2N1C)=C\c1sc2ccccc2[n+]1CCCS(=O)(=O)[O-]`?
MT1-MMP act inh: 35.3*; proKLK7 act: 0.7; DDE Tn6 FP inh: -18.4; Neddylation inh: inactive; DDE Tn7 FP inh: 4.2; SKN-1 block: 78.7; MT1-MMP conf: -110.1

What do the screens show for `COC(=O)C1=C(C(=O)OC)SC(=C2C(=S)C(C)(C)N(C(=O)C(C)C)c3ccccc32)S1`?
MT1-MMP act inh: 31.0*; proKLK7 act: 0.4; DDE Tn6 FP inh: -6.1; Neddylation inh: inactive; DDE Tn7 FP inh: -1.7; SKN-1 block: 9.3; MT1-MMP conf: 24.6

What do the screens show for `Oc1ccc(N=Nc2c(O)ccc3ccccc23)cc1`?
MT1-MMP act inh: 73.2*; proKLK7 act: 0.2; DDE Tn6 FP inh: 2.0; Neddylation inh: inactive; DDE Tn7 FP inh: -0.9; SKN-1 block: 31.9; MT1-MMP conf: 41.2

What do the screens show for `COC(=O)NNC(=O)COc1ccc2ccccc2c1Br`?
MT1-MMP act inh: -0.7; proKLK7 act: -0.7; DDE Tn6 FP inh: 3.3; Neddylation inh: inactive; DDE Tn7 FP inh: 3.0; SKN-1 block: 1.8

How did Cc1ccc(NC(=O)C2C(C(=O)O)C3C=CC2C32CC2)cc1 (stereo unspecified) do in these assays?
MT1-MMP act inh: 4.4; proKLK7 act: -0.8; DDE Tn6 FP inh: 5.9; Neddylation inh: inactive; DDE Tn7 FP inh: 5.2; SKN-1 block: -1.9
